Data as given in ChEMBL document CHEMBL1800047, “Design and synthesis of cyclic sulfonamides and sulfamates as new calcium sensing receptor agonists” (Bioorg Med Chem Lett, 2010).
Residue numbers refer to the chain shown, from its start.

Columns and labels:
Assay type in all cases: functional, cell-based
[1] = biological target: T1, Extracellular calcium-sensing receptor (Rattus norvegicus) (UniProt P48442); assay: Agonist activity at rat CaSR expressed in CHO cells assessed as increase of calcium-induced inositol phosphate accumulation at 10 uM after 24 hrs by HTRF assay relative to calcium
T1 sequence (whole entry): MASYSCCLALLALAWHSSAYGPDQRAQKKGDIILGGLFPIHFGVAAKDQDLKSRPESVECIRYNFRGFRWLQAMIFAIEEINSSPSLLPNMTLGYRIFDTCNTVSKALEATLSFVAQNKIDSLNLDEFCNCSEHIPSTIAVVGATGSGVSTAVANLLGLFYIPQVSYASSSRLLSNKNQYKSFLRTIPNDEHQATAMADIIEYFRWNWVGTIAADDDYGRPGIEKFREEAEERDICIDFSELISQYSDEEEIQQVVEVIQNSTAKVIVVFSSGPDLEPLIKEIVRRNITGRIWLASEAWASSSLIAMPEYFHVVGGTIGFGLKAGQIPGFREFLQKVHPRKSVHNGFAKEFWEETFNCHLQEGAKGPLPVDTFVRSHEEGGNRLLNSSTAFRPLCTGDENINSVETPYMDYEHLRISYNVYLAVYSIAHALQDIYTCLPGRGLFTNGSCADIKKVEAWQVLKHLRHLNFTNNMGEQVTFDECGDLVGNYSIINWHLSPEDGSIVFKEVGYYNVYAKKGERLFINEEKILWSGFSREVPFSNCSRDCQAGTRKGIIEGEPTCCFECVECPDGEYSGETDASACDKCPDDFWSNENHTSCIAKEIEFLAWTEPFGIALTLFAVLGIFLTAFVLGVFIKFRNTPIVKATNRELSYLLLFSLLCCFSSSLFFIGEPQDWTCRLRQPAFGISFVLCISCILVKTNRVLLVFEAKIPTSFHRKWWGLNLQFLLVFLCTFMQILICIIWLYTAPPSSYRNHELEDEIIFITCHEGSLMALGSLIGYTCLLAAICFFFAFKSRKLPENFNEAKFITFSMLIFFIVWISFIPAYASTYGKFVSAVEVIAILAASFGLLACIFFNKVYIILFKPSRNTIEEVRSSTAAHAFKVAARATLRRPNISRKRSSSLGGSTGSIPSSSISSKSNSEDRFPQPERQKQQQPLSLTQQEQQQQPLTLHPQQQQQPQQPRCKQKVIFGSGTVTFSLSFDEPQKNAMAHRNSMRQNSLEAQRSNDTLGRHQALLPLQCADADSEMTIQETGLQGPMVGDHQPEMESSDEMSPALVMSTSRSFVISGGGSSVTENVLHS
Summary of the method: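 CHO cells stably expressing rat brain CaSR are grown in Ham's F-12 (0.3 mM Ca²⁺, 0.6 mM Mg²⁺) and seeded at 4 × 10⁴ cells/well. IP-One HTRF runs 24 h later: 10 min preincubation at 37 °C, then 10 µM compound (from 10 mM DMSO stock) with 3 mM Ca²⁺, 30 min at 37 °C. Values are % of 10 mM Ca²⁺ stimulation, mean with S.E.M.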

[2] = biological target: T2, Extracellular calcium-sensing receptor (Homo sapiens) (UniProt P41180); assay: Agonist activity at human CaSR expressed in HEK293 cells assessed as increase of calcium-induced inositol phosphate accumulation at 10 uM after 48 hrs by HTRF assay relative to calcium
T2 sequence (whole entry): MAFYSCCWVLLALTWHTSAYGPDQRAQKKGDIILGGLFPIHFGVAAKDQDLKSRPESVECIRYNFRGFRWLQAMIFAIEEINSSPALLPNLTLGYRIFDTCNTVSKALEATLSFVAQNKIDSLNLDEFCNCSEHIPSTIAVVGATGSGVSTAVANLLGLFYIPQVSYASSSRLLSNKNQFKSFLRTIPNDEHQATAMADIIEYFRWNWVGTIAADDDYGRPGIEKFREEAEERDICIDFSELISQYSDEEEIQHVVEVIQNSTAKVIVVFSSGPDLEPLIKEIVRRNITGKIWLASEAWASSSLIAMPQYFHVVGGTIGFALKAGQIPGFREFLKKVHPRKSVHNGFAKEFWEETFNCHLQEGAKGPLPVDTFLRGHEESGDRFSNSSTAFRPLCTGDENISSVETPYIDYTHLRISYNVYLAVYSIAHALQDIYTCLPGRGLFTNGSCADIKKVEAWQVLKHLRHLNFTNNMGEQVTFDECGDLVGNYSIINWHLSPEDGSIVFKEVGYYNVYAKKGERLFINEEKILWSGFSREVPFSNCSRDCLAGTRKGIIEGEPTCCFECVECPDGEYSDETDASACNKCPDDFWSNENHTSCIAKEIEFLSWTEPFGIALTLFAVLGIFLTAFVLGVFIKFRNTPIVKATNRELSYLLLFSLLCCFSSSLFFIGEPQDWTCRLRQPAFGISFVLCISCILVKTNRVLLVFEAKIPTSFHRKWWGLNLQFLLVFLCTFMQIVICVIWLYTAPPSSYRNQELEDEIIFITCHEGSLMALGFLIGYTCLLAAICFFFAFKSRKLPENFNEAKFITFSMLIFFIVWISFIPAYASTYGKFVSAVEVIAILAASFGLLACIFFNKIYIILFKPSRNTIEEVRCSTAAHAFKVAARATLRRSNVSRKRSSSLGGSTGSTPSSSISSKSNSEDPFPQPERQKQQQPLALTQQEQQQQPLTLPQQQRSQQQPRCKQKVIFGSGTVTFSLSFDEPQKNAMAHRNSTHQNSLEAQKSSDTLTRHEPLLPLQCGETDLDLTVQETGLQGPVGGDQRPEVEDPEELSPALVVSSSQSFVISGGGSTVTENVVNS
Summary of the method: (§1)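 Wild-type or E837A mutant hCaSR (pcDNA3) transiently transfected into HEK293 cells (10⁷ cells, electroporation). Cells are plated on poly-D-lysine and assayed 48 h later. The assay uses a 10 min preincubation at 37 °C, then compound plus 3 mM Ca²⁺ for 30 min at 37 °C. IP-One HTRF read-out is 620/665 nm after 337 nm excitation. Values are % of 10 mM Ca²⁺ response, mean with S.E.M.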

[3] = test system: T3, Extracellular calcium-sensing receptor (Homo sapiens), P41180 [E837A]; assay: Agonist activity at human CaSR E837A mutant expressed in HEK293 cells assessed as increase of calcium-induced inositol phosphate accumulation at 10 uM after 48 hrs by HTRF assay relative to calcium; summary of the method: as §1
T3 sequence (whole entry): T2 sequence (whole entry) with E837A, E1011Q

Row | Compound | Activity [1] | Activity [2] | Activity [3]
1 | C[C@@H](NC[C@@H]1NS(=O)(=O)c2ccccc2-c2ccccc21)c1cccc2ccccc12 | 19% |  | 
2 | C[C@@H](NCC1Cc2ccccc2OS(=O)(=O)N1)c1cccc2ccccc12 (single isomer, unassigned; diastereomer 1) | 85% | 75% | 51%
3 | C[C@@H](NCc1cc2ccccc2[nH]1)c1cccc2ccccc12 | 95% | 94% | 41%
4 | C[C@@H](NC[C@H]1NS(=O)(=O)c2ccccc2-c2ccccc21)c1cccc2ccccc12 | 29% |  | 
5 | C[C@@H](NC1CNS(=O)(=O)Oc2ccccc2C1)c1cccc2ccccc12 (single isomer, unassigned; diastereomer 2) | 17% | 2% | 1%
6 | C[C@@H](NC1CNS(=O)(=O)Oc2ccccc2C1)c1cccc2ccccc12 (single isomer, unassigned; diastereomer 1) | 67% | 67% | 1%
7 | C[C@@H](NCC1NS(=O)(=O)c2ccccc21)c1cccc2ccccc12 (single isomer, unassigned; diastereomer 1) | 57% | 58% | 11%
8 | C[C@@H](N[C@H]1CNS(=O)(=O)c2ccccc21)c1cccc2ccccc12 | 30% |  | 
9 | C[C@@H](N[C@@H]1CNS(=O)(=O)c2ccccc21)c1cccc2ccccc12 | 13% |  | 
10 | C[C@@H](NCC1NS(=O)(=O)c2ccccc21)c1cccc2ccccc12 (single isomer, unassigned; diastereomer 2) | 39% | 51% | 11%

The next lines start with the values.

Row | Activity [1] | Activity [2] | Activity [3] | Compound
11 | 37% | 40% | 1% | C[C@@H](NCC1CCc2ccccc2S(=O)(=O)N1)c1cccc2ccccc12 (single isomer, unassigned; diastereomer 2)
12 | 75% | 70% | 3% | C[C@@H](NCC1CCc2ccccc2S(=O)(=O)N1)c1cccc2ccccc12 (single isomer, unassigned; diastereomer 1)
13 | 71% | 73% | 22% | C[C@@H](NCC1Cc2ccccc2S(=O)(=O)N1)c1cccc2ccccc12 (single isomer, unassigned; diastereomer 1)
14 | 76% | 65% | 27% | C[C@@H](NCC1Cc2ccccc2OS(=O)(=O)N1)c1cccc2ccccc12 (single isomer, unassigned; diastereomer 2)
15 | 69% | 64% | 10% | C[C@@H](NCC1Cc2ccccc2S(=O)(=O)N1)c1cccc2ccccc12 (single isomer, unassigned; diastereomer 2)
